An excerpt weighted towards active compounds, which were near 3% of everything screened.
SR-BI DiI-HDL act: enhances SR-BI lipid uptake from DiI-HDL; CHO ldlA[mSR-BI] cells, DiI-HDL uptake fluorescence, 3 h; 100 = double the neutral-control signal; activation, % at 12.5 µM; actives 0.096% (n = 320,000);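 active means mean replicate activation of at least 60% and every replicate at or above 60%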;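 further: 0% = median plate neutral-control signal and 100% = twice that signal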
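System: CHO ldlA[mSR-BI] cells / Medium: HEPES-buffered (25 mM, pH 7.4) F12 plus 0.5% BSA / Probe or stimulus: labelled HDL, 10 µg/mL / Doses: single compound concentration, delivered by pin transfer / Schedule: 3 h, 37 °C / Measured by: DiI fluorescence, bottom read / Measure: cell-associated DiI fluorescence as measure of HDL uptake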
DNA FID counter: counter-screen for HCV NS3 helicase inhibitors: DNA intercalator displacement. DNA fluorescent intercalator displacement, fluorescence. inhibition, % at 7.9 µM. actives 0.17% (n = 290,000). AID 1845; in the data active means inhibition above about 37%;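 further: 0% = vehicle and 100% = reference compound; higher means more ethidium bromide displaced from hairpin DNA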
Kir21 inh: blocks the mouse Kir2.1 inward-rectifier potassium channel | B-score at 10 µM | HEK293-Kir2.1, FluxOR thallium flux fluorescence; active compounds read low | AID 1672 | actives 0.85% (n = 310,000);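 active means fluorescence ratio B-score at or below minus 3 SD of library scores, with starting-brightness B-score within 2 SD, cut at about -4.2 in these data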;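 further: channel flux triggered by added potassium and thallium sulfate stimulus; B-score of peak minus minimum fluorescence over baseline after thallium stimulus; more negative B-score means stronger Kir2.1 block with less thallium influx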
SR-BI HDL uptake: mouse SR-BI HDL lipid transfer inhibition | Q61009 | ldlA[mSR-BI] CHO cells, DiI-HDL uptake fluorescence, 3 h | inhibition, % at 12.5 µM | actives 0.96% (n = 320,000) | AID 488896;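 active means mean replicate inhibition of at least 70% and a set share of replicates each scoring 70 or more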;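 further: 0% = median of neutral control wells and 100% = median of positive control wells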
TMEM16A inh: mouse TMEM16A channel inhibition, primary screen | HEK293 TMEM16A/YFP iodide influx fluorescence, ionomycin | normalized B-score (activity score, 25-100; higher = stronger inhibition) at 10 µM | actives 1.2% (n = 310,000) | AID 588511;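 active means ratio plate-corrected score three or more library SD toward inhibition, starting fluorescence score within five deviations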;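 further: score derived from kinetic fluorescence span divided by baseline fluorescence per well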
Target sequence (Q8BHY3 whole entry, looked up): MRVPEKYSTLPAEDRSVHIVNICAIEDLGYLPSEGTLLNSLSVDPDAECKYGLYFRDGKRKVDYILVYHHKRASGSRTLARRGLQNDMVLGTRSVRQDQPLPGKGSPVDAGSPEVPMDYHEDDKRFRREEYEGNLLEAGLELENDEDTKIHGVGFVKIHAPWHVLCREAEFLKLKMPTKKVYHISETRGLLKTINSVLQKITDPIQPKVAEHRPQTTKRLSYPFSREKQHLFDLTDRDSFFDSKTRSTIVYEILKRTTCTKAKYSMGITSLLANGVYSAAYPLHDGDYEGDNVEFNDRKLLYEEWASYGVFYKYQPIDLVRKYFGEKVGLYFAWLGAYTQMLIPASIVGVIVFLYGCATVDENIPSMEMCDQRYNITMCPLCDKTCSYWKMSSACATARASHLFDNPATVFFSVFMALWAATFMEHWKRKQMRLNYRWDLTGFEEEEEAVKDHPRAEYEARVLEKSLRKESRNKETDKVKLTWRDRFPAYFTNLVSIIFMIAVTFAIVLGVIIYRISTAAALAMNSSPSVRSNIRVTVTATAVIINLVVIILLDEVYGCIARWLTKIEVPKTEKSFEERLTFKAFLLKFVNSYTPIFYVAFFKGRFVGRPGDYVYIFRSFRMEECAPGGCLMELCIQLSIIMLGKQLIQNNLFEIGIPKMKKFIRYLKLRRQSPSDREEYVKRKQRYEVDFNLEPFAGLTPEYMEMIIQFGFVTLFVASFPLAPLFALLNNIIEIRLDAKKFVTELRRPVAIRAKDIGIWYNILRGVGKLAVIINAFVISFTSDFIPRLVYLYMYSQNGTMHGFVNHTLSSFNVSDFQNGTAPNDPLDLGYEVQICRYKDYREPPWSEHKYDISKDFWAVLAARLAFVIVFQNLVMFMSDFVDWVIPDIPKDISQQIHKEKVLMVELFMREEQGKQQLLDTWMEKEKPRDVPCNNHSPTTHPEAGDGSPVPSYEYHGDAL
TMEM16A act: activators or potentiators of mouse TMEM16A chloride channel. actives 0.3% (n = 340,000). HEK293 TMEM16A/YFP-H148Q/I152L, iodide quench fluorescence; active compounds read low. Q8BHY3. B-score at 10 µM;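 active means fluorescence-ratio B-score plate-corrected deviation score at least 3 library SD below zero, with starting fluorescence score within 5 deviations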;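 further: channel opened by trigger with iodide after compound preincubation; score built on the fluorescence ratio of max minus min over baseline; more negative score means more quench and so TMEM16A activation or potentiation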
Starred values were filed as active, the others as inactive.

What do the screens show for `CCSc1nc2c(c(=O)[nH]c(=O)n2C)n1CC(O)COc1ccccc1C` (stereo unspecified)?
SR-BI DiI-HDL act: 16; DNA FID counter: -30; Kir21 inh: -0.67; SR-BI HDL uptake: -16; TMEM16A inh: inactive; TMEM16A act: -4.6*

Results for Cc1occc1-c1nnc(SCC(=O)NCc2cccs2)n1CC1CCCO1 (stereo unspecified) ?
SR-BI DiI-HDL act: inconclusive; DNA FID counter: -11; SR-BI HDL uptake: -61; TMEM16A act: -9.5*

Results for O=C(N/N=C/c1cccc(O)c1)c1ccc2c(c1)OCCO2 ?
SR-BI DiI-HDL act: -11; DNA FID counter: -4; Kir21 inh: 0.12; SR-BI HDL uptake: 11; TMEM16A inh: inactive; TMEM16A act: inactive

How did CCc1ccc(OCC(=O)N/N=C/c2cc([N+](=O)[O-])ccc2N2CCCCCC2)cc1 do in these assays?
SR-BI DiI-HDL act: -69; DNA FID counter: -5; Kir21 inh: 1.7; SR-BI HDL uptake: 69; TMEM16A inh: inactive; TMEM16A act: inactive

Results for CCOC(=O)N1CCC(NC(=S)Nc2ccc3nc(N4CCN(C)CC4)cc(C)c3c2)CC1 ?
SR-BI DiI-HDL act: 112*; DNA FID counter: 14; Kir21 inh: 1.5; SR-BI HDL uptake: -112; TMEM16A inh: inactive; TMEM16A act: inactive

How did CCOC(=O)c1ccc2[nH]cc(C(C)=O)c(=O)c2c1 do in these assays?
SR-BI DiI-HDL act: 42; DNA FID counter: -4; Kir21 inh: 0.18; SR-BI HDL uptake: -42; TMEM16A inh: inactive; TMEM16A act: inactive

What do the screens show for `COc1ccc(Br)cc1/C=N/NC(=O)c1cc(OC)c(OC)c(OC)c1`?
SR-BI DiI-HDL act: -75; DNA FID counter: -28; Kir21 inh: 0.2; SR-BI HDL uptake: 75*; TMEM16A inh: inactive; TMEM16A act: inactive

Results for Cc1nn(-c2ccccc2)c(C)c1/C=N/NC(=O)c1cc(-c2ccc(Br)s2)[nH]n1 ?
SR-BI DiI-HDL act: -71; DNA FID counter: -7; Kir21 inh: -0.03; SR-BI HDL uptake: 71*; TMEM16A inh: inactive; TMEM16A act: inactive

What do the screens show for `CCOc1ccc(-n2cc(C(=O)N3CCCCCC3)c3cc(OC)c(OC)cc3c2=O)cc1`?
SR-BI DiI-HDL act: -75; DNA FID counter: -18; SR-BI HDL uptake: 75*; TMEM16A inh: inactive; TMEM16A act: inactive

How did C/C(=N/Nc1ccc([N+](=O)[O-])cc1)c1c[nH]c2ccccc12 do in these assays?
SR-BI DiI-HDL act: -127; DNA FID counter: 21; Kir21 inh: -0.01; SR-BI HDL uptake: 127*; TMEM16A inh: inactive; TMEM16A act: inactive

How did Nc1nonc1-n1nnc(C(=O)N/N=C/c2cc(Br)ccc2O)c1CNc1ccccc1 do in these assays?
SR-BI DiI-HDL act: -48; DNA FID counter: 15; Kir21 inh: -1.4; SR-BI HDL uptake: 48; TMEM16A inh: inactive; TMEM16A act: inactive

Results for O=[N+]([O-])c1ccc(Cl)c(CN2CCN(c3ncccn3)CC2)c1 ?
SR-BI DiI-HDL act: 2; DNA FID counter: -8; Kir21 inh: -1.1; SR-BI HDL uptake: -2; TMEM16A inh: inactive; TMEM16A act: inactive

How did CCN(CC)c1ccc(-n2cc3c(=O)n(C)c(=O)n(C)c3c2)cc1 do in these assays?
SR-BI DiI-HDL act: -74; DNA FID counter: -22; Kir21 inh: -0.67; SR-BI HDL uptake: 74*; TMEM16A inh: inactive; TMEM16A act: inactive

Results for CC(C)C(=O)NC(NC(=S)Nc1cccc2cccnc12)C(Cl)(Cl)Cl (stereo unspecified) ?
SR-BI DiI-HDL act: -74; DNA FID counter: -2; Kir21 inh: 2; SR-BI HDL uptake: 74*; TMEM16A inh: inactive; TMEM16A act: inactive

How did COc1ccc(OC)c(NC(=O)Nc2cccc3ccccc23)c1 do in these assays?
SR-BI DiI-HDL act: -67; DNA FID counter: -5; Kir21 inh: 1.3; SR-BI HDL uptake: 67; TMEM16A inh: inactive; TMEM16A act: inactive

What do the screens show for `CCC(=O)c1ccc(OCC(O)CNCCc2ccc(Cl)cc2)cc1` (stereo unspecified)?
SR-BI DiI-HDL act: 3; DNA FID counter: 17; Kir21 inh: -3; SR-BI HDL uptake: -3; TMEM16A inh: inactive; TMEM16A act: inactive

What do the screens show for `CCOc1cc(/C=C/C(=O)OCC(=O)NCc2ccco2)cc(Cl)c1OC`?
SR-BI DiI-HDL act: -5; Kir21 inh: -0.36; SR-BI HDL uptake: 5; TMEM16A inh: inactive; TMEM16A act: inactive

What do the screens show for `COc1ccc(C(=O)Nc2cccc(/C(C)=N\NC(=O)c3ccoc3C)c2)cc1OC`?
SR-BI DiI-HDL act: -74; DNA FID counter: -24; Kir21 inh: 1.1; SR-BI HDL uptake: inconclusive; TMEM16A act: inactive

What do the screens show for `COc1ccc(/C=N/Nc2nc(Nc3ccccc3)nc(N3CCCC3)n2)cc1[N+](=O)[O-]`?
SR-BI DiI-HDL act: -70; DNA FID counter: -5; Kir21 inh: -1.2; SR-BI HDL uptake: inconclusive; TMEM16A inh: inactive; TMEM16A act: inactive

How did CSc1ccc(NC(=O)Nc2cccn(Cc3ccccc3)c2=O)cc1 do in these assays?
SR-BI DiI-HDL act: -42; DNA FID counter: -16; Kir21 inh: 0.11; SR-BI HDL uptake: 42; TMEM16A inh: 100*; TMEM16A act: inactive

What do the screens show for `COc1ccc(C(=O)NCC(=O)N/N=C/C(C)=C/c2ccco2)cc1OC`?
SR-BI DiI-HDL act: -85; DNA FID counter: -25; Kir21 inh: 0.26; SR-BI HDL uptake: 85*; TMEM16A inh: inactive; TMEM16A act: inactive

What do the screens show for `CCOc1ccc(NC(=O)CN(C)C(=O)c2ccc(N3CCCCCC3)c([N+](=O)[O-])c2)cc1OCC`?
SR-BI DiI-HDL act: -86; Kir21 inh: 0.02; SR-BI HDL uptake: 86*; TMEM16A inh: inactive; TMEM16A act: inactive

How did CCOc1cc(/C=N/NC(=O)c2ccc(CN3CCOCC3)cc2)ccc1OC do in these assays?
SR-BI DiI-HDL act: -48; DNA FID counter: -15; Kir21 inh: 0; SR-BI HDL uptake: 48; TMEM16A inh: inactive; TMEM16A act: inactive

Results for O=C1CCC(=O)N1c1nc2nc(-c3ccccc3)cc(=O)n2[nH]1 ?
SR-BI DiI-HDL act: 7; DNA FID counter: 4; Kir21 inh: -0.02; SR-BI HDL uptake: -7; TMEM16A inh: inactive; TMEM16A act: -24*

What do the screens show for `CC(C)(C)c1ccc(C(=O)NC(=S)NNC(=O)c2cccs2)cc1`?
SR-BI DiI-HDL act: 20; DNA FID counter: -1; Kir21 inh: 0.83; SR-BI HDL uptake: -20; TMEM16A inh: 100*; TMEM16A act: inactive

What do the screens show for `Cc1ccc(-c2cn(S(=O)(=O)c3cccc4nsnc34)nc2N)cc1`?
SR-BI DiI-HDL act: -8; DNA FID counter: 5; Kir21 inh: -2.3; SR-BI HDL uptake: 8; TMEM16A inh: inactive; TMEM16A act: inactive

Bioassay records as filed in PubChem BioAssay.
